Screening data from PubChem BioAssay.
Fam108B counter: Fam108B inhibition, counter-screen for RBBP9 inhibitors. recombinant Fam108B, FP-Rh probe fluorescence polarization. inhibition, % at 9.51 µM. hit rate 0.33% among 300,000. AID 1947;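 active = inhibition above the screen mean inhibition plus 3 SD, computed separately per campaign, cut at about 18% in these data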;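 note: inhibitors lower polarization as less probe binds the enzyme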
procasp7 counter: counter-screen: procaspase-7 (human) activation. recombinant procaspase-7, Ac-DEVD-pNA absorbance 405 nm; D23A/D198A/D206A triple mutant, cannot self-cleave; scale: DMSO 0, 5 µM enzyme 100. activation, % at 8.5 µM. hit rate 0.093% among 330,000;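 active = percent activation above the screen-wide mean plus 3 SD, cut at about 25% in these data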
Target sequence (P55210 whole entry D23A/D198A/D206A): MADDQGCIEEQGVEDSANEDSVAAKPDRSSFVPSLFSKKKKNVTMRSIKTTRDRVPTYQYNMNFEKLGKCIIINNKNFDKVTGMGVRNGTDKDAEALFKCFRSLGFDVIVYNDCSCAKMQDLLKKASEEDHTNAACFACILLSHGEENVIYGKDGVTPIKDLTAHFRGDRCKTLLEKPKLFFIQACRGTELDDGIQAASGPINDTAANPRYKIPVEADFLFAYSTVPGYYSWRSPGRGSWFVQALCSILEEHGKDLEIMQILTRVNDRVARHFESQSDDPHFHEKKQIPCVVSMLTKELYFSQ
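Detection: p-Nitroaniline absorbance at 405 nm, read at 0 and 120 min; system: Uncleavable procaspase-7 mutant enzyme; evaluation: % activation from two-timepoint absorbance difference, scaled to controls; times: 1 h enzyme–compound preincubation and 2 h substrate reaction, both 25 °C; buffer or medium: Zinc-free HEPES pH 7.4 with 300 mM NaCl, 0.01% Triton X-100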
LYPLA2 counter: blocks human lysophospholipase 2, a PME1 counter-screen; recombinant LYPLA2, FP-Rh probe fluorescence polarization; inhibition, % at 5.9 µM; hit rate 0.38% among 320,000;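 active = inhibition above the screen-wide mean plus 3 SD, limit set per campaign, cut at about 26% in these data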;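 note: 0% = LYPLA2 with DMSO and 100% = wells lacking LYPLA2 enzyme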
proCasp3 act: activators of human procaspase-3; hit rate 0.11% among 330,000; recombinant procaspase-3 D3A, Ac-DEVD-pNA absorbance 405 nm; AID 463141; activation, % at 8.5 µM;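 active = activation above the mean of all tested compounds plus 3 SD, cut at about 21% in these data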;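 note: 0% = DMSO alone and 100% = DMSO wells spiked with extra 5 µM PC-3 D3A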
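Test system: Procaspase-3 D3A mutant, all three cleavage aspartates alanine | Dosing: Single dose, 8.5 µM nominal compound, 0.8% DMSO | Schedule: 1 h preincubation, 2 h reaction | Technique: 405 nm absorbance of p-nitroaniline, reads at 0 and 120 min | Repeats: One well per compound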
PME-1 inh: blocks human protein phosphatase methylesterase 1; Q9Y570; recombinant PME-1, FP-Rh probe fluorescence polarization; hit rate 0.53% among 320,000; inhibition, % at 5.9 µM;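 active = inhibition above the campaign mean of all compounds plus 3 SD, cut at about 26% in these data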;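 note: competitive labeling of PME-1 active site by serine hydrolase directed probe; 0% = PME-1 with DMSO and 100% = wells lacking PME-1 enzyme; inhibitors block probe labeling so polarization falls and inhibition rises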
LYPLA1 counter: counter-screen for PME1 inhibitors: inhibitors of human LYPLA1; recombinant LYPLA1, FP-Rh probe fluorescence polarization; inhibition, % at 5.9 µM; hit rate 0.16% among 320,000; AID 2174;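 active = inhibition above the mean of all tested compounds plus 3 SD, set per campaign, cut at about 14% in these data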;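 note: inhibitors block serine hydrolase probe labeling of LYPLA1 so polarization falls; 0% = enzyme with DMSO and 100% = wells lacking LYPLA1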
LYPLA1 conf: LYPLA1 (human) inhibition, confirmation counter-screen; recombinant LYPLA1, FP-Rh probe fluorescence polarization; hit rate 69% among 480; AID 2233; shares compounds with LYPLA1 counter; inhibition, % at 5.9 µM;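 active = mean inhibition across replicates above the hit cutoff set in the primary screen, cut at about 15% in these data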;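 note: loss of FP-Rh probe labeling of LYPLA1 seen as lower polarization; 0% = LYPLA1 with DMSO and 100% = wells lacking LYPLA1 enzyme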
Numbers without * were called inactive; · = not tested or not shown. Hits are enriched below; roughly 1% of the tested compounds scored in any of these assays.

SMILES	Fam108B counter	procasp7 counter	LYPLA2 counter	proCasp3 act	PME-1 inh	LYPLA1 counter	LYPLA1 conf
COc1cc2nc(Nc3ccc(C)c(C)c3)nc(N)c2cc1OC	5	-5	1	2	18	-2	·
O=C1CC2(CCN(C(=O)COc3ccc(Cl)cc3)CC2)Oc2ccccc21	-1	5	20	2	1	16*	21*
CCOCCn1c(=NC(=O)c2ccc(S(=O)(=O)N3CCOCC3)cc2)sc2cc(S(N)(=O)=O)ccc21	-1	9	15	3	9	15*	15*
Cn1c(C=O)c(C#Cc2ccccc2)c2ccccc21	·	-34	-6	-33	-7	-1	·
CC1CC(=O)Nc2ccccc2S1(=O)=O (stereo not given)	-2	-5	11	8	5	18*	5
CC12CCC(C/C1=N\OC(=O)c1c(F)cccc1F)C2(C)C (stereo not given)	-5	5	1	1	-3	0	·
O=C(O)c1cc(NN=C2c3ccccc3-c3ccccc32)ccc1Cl	7	-10	13	-7	35*	16*	16*
c1ccc2[nH]c(CN3CCN(c4ncnc5c4oc4ccccc45)CC3)nc2c1	-2	19	4	-3	9	17*	18*
Cc1nc2c(C(=O)NCCc3ccccc3Cl)c[nH]n2c(=O)c1Cl	11	-2	13	1	12	18*	16*
Cc1nc2nc(-c3cccs3)[nH]c2cc1Br	-9	6	-16	8	-5	-2	·
Cn1c(-c2ccc3c(c2)OCO3)cnc1NCc1cccc(O)c1	1	4	-1	0	-2	4	·
CC(=O)Nc1ccc(S(=O)(=O)Nc2ccc(Cc3ccncc3)cc2)cc1	4	7	9	0	0	41*	54*
COc1ccc2nc(-n3c(C)ccc3C)sc2c1	0	-2	-5	2	-3	1	·
CCCCC1OC23CCCCC2C(C#N)(C#N)C1(C#N)C(=N)O3 (stereo not given)	4	-6	17	-6	10	15*	2
Cc1cccc(C(=O)NC(NCc2ccco2)C(Cl)(Cl)Cl)c1 (stereo not given)	3	0	5	-2	7	17*	4
Cc1nc2ccc(C(=O)Nc3cccc([N+](=O)[O-])c3)cc2s1	3	5	-4	-8	-1	15*	22*
Cn1c(=O)c2cc(NCc3ccccc3)nnc2n(C)c1=O	14	-4	25	1	29*	19*	3
COC(=O)COC(=O)c1ccc(O)cc1	-2	5	3	-4	-4	15*	2
O=C(CC1N=C(Cc2ccccc2)NNC1=O)N/N=C/c1ccc([N+](=O)[O-])cc1 (stereo not given)	1	9	-3	0	11	26*	23*
Cc1cc(C)c2nc(-c3ccccn3)cc(C(=O)N3CCCC3)c2c1	3	-16	2	-9	1	2	·
NS(=O)(=O)c1cccc(NC(=O)COC(=O)/C=C/c2nc3ccccc3s2)c1	·	-3	·	2	·	·	·
C=CCn1c(O)c(N=NC(=S)Nc2ccc(OC)cc2)c2ccccc21	13	-3	7	10	-6	30*	33*
O=C(Nc1cccc2ncccc12)c1ccc(Cl)cc1	-1	-9	0	-3	-2	29*	3
O=C(Nc1ccc(Cl)c(Cl)c1)Nc1ccc(N2CCCC2)c(S(=O)(=O)Nc2ccccc2Cl)c1	16	-9	-29	-13	15	-29	·
CC(OC(=O)c1nc(Cl)ccc1Cl)C(=O)NC1CCCCC1C (stereo not given)	·	2	20	8	16	16*	-2
COc1ccc(/C=C/C(=O)Nc2ccc(C)c(S(=O)(=O)N3CCOCC3)c2)cc1	·	3	·	0	·	·	·
